{"source": "paper PMC7993274", "about": "(Clinical and Translational Science, 2020)", "key": {"[1]": {"assay": "Urinary PK, MAD period day 10", "type": "in vivo, human", "conditions": "day 10, across all doses", "procedure,_shortened": "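During the MAD period, urine was collected on day −1 (0–24 h) and day 10 (0–12 h and 12–24 h), with LLOQ 1 ng/mL. Renal clearance and unchanged drug recovered in urine were summarized descriptively as geometric mean (CV), by dose group and for the Japanese 400 mg q.d. cohort.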"}, "MATE1": {"system": "MATE1", "conditions": "cited from earlier work"}, "OCT2": {"system": "OCT2", "conditions": "cited from earlier work"}, "[2]": {"assay": "Clinical laboratory parameters, vital signs, ECG and overall safety", "type": "in vivo, human", "procedure,_shortened": "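Double-blind, placebo-controlled study in healthy men and nonchildbearing women aged 18–55 y. The SAD period gave one fasted oral dose; the MAD period gave fed dosing q.d. for 10 days, plus a separate b.i.d. cohort. TEAEs, serious AEs and discontinuation AEs were monitored ≥28 days after the last dose. Vital signs, physical exam, 12-lead ECG, hematology, clinical chemistry and urinalysis were also recorded. Data summarized descriptively.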"}, "[3]": {"conditions": "background statement, no reference given; cited from earlier work"}, "[4]": {"conditions": "background statement, no reference given; cited from earlier work", "remark": "listed apart in the source"}, "MATE2": {"system": "MATE2", "conditions": "cited from earlier work"}, "OATP1B3": {"system": "OATP1B3", "conditions": "cited from earlier work"}, "MRP1": {"system": "MRP1", "conditions": "cited from earlier work"}, "[5]": {"assay": "Plasma PK, single ascending dose", "type": "in vivo, human", "conditions": "for t1/2: arithmetic mean (SD); for AUCinf (dn) / Cmax (dn): dose normalized; for AUCinf (dn) / Cmax (dn) / AUCinf / Cmax: geometric mean (CV %); for Tmax: median (range)", "procedure,_shortened": "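Healthy volunteers were randomized 3:1 to test compound or placebo, given as a single oral dose of 3–1,600 mg (tablets; suspension for 3 mg) after an overnight fast of ≥8 h. Plasma was sampled predose and at 0.5–72 h. Assay LLOQ was 1 ng/mL. Parameters came from noncompartmental analysis, were dose-normalized to 1 mg, and were reported as geometric mean (CV), with Tmax excepted.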"}, "Impact of food on PK": {"assay": "Impact of food on PK", "type": "in vivo, human", "design": "Cmax adjusted geometric mean (90% CI) for fed vs. fasted / AUC24 adjusted geometric mean for fed vs. fasted (90% CI): unit not given beside the values", "conditions": "for increase in AUC24 with a meal / increase in Cmax with a meal: fed vs fasted"}, "[6]": {"conditions": "SAD 1,600 mg single dose fasted"}}, "note": "“Also recorded” adds a separate entry of the source."}
{"compound": "Cn1cc(-c2cn3nccc3c(-c3cnn([C@]4(CC#N)C[C@@H](C#N)C4)c3)n2)cn1", "note": "[PF‐06826647]", "values": [{"measurement": "dose recovered unchanged in urine", "setting": "[1]", "value": "< 1.5", "unit": "%"}, {"measurement": "inhibition of transporter protein MATE1", "setting": "MATE1", "value": "minimal inhibition"}, {"measurement": "inhibition of transporter protein OCT2", "setting": "OCT2", "value": "minimal inhibition"}, {"measurement": "increase in median platelet count from baseline", "setting": "[2]; SAD 1,600 mg (placebo: 6% decrease)", "value": 28, "unit": "%"}, {"measurement": "changes in lipid parameters (LDL, HDL, total cholesterol)", "setting": "[2]; SAD and MAD treatment groups", "value": "small, and similar to those observed in the placebo group"}, {"measurement": "intensity of TEAEs", "setting": "[2]; all TEAEs", "value": "mild in intensity"}, {"measurement": "lymphocyte counts", "setting": "[2]; assessment period", "value": "No clinically meaningful changes"}, {"measurement": "neutrophil counts", "setting": "[2]; assessment period", "value": "No clinically meaningful changes"}, {"measurement": "events of acne or aphthous ulcers", "setting": "[2]; either treatment period", "value": "No events of acne or aphthous ulcers were reported"}, {"measurement": "serum cystatin C, serum creatinine‐based and cystatin C‐based eGFR", "setting": "[2]; human, in vivo", "value": "No clinically meaningful changes"}, {"measurement": "vital signs, ECG parameters, physical examination", "setting": "[2]; human, in vivo", "value": "No clinically significant findings"}, {"measurement": "platelet counts", "setting": "[2]; participants receiving PF‐06826647", "value": "remained within the normal range"}, {"measurement": "tolerability", "setting": "[2]; single ≤ 1,600 mg, multiple ≤ 1,200 mg q.d., 200 mg b.i.d., 10‐day dosing", "value": "well‐tolerated"}, {"measurement": "serum creatinine increase from baseline", "setting": "[2]; some participants, isolated timepoints", "value": "up to 0.3 mg/dL"}, {"measurement": "participants with gastrointestinal AEs", "setting": "[2]; whole study, three participants", "value": 4, "unit": "%"}, {"measurement": "cellular permeability", "setting": "[3]", "value": "~ 17 × 10^‐6 cm/s"}, {"measurement": "pKa", "setting": "[4]", "value": "< 1.7"}, {"measurement": "inhibition of transporter protein MATE2", "setting": "MATE2", "value": "MATE2 inhibition; also recorded: inhibitor of the MATE2 renal transporter"}, {"measurement": "inhibition of transporter protein OATP1B3", "setting": "OATP1B3", "value": "minimal inhibition"}, {"measurement": "inhibition of transporter protein MRP1", "setting": "MRP1", "value": "minimal inhibition"}, {"measurement": "t1/2", "setting": "[5]; SAD 3 mg single dose fasted", "value": "3.6 (1.3) hour"}, {"measurement": "AUCinf (dn)", "setting": "[5]; SAD 3 mg single dose fasted", "value": "15.9 (59) ng.hour/mL/mg"}, {"measurement": "Cmax (dn)", "setting": "[5]; SAD 3 mg single dose fasted", "value": "2.6 (38) ng/mL/mg"}, {"measurement": "AUCinf", "setting": "[5]; SAD 3 mg single dose fasted", "value": "47.6 (59) ng.hour/mL"}, {"measurement": "Cmax", "setting": "[5]; SAD 3 mg single dose fasted", "value": "7.8 (38) ng/mL"}, {"measurement": "Tmax", "setting": "[5]; SAD 3 mg single dose fasted", "value": "2.0 (1.0–2.0) hour"}, {"measurement": "t1/2", "setting": "[5]; SAD 10 mg single dose fasted", "value": "6.0 (1.9) hour"}, {"measurement": "AUCinf (dn)", "setting": "[5]; SAD 10 mg single dose fasted", "value": "36.9 (67) ng.hour/mL/mg"}, {"measurement": "Cmax (dn)", "setting": "[5]; SAD 10 mg single dose fasted", "value": "4.7 (35) ng/mL/mg"}, {"measurement": "AUCinf", "setting": "[5]; SAD 10 mg single dose fasted", "value": "369.3 (67) ng.hour/mL"}, {"measurement": "Cmax", "setting": "[5]; SAD 10 mg single dose fasted", "value": "47.1 (35) ng/mL"}, {"measurement": "Tmax", "setting": "[5]; SAD 10 mg single dose fasted", "value": "2.0 (1.0–4.0) hour"}, {"measurement": "t1/2", "setting": "[5]; SAD 30 mg single dose fasted", "value": "19.7 (9.5) hour"}, {"measurement": "AUCinf (dn)", "setting": "[5]; SAD 30 mg single dose fasted", "value": "28.3 (41) ng.hour/mL/mg"}, {"measurement": "Cmax (dn)", "setting": "[5]; SAD 30 mg single dose fasted", "value": "2.6 (34) ng/mL/mg"}, {"measurement": "AUCinf", "setting": "[5]; SAD 30 mg single dose fasted", "value": "848.4 (40) ng.hour/mL"}, {"measurement": "Cmax", "setting": "[5]; SAD 30 mg single dose fasted", "value": "77.9 (34) ng/mL"}, {"measurement": "Tmax", "setting": "[5]; SAD 30 mg single dose fasted", "value": "2.0 (1.0–4.0) hour"}, {"measurement": "t1/2", "setting": "[5]; SAD 100 mg single dose fasted", "value": "38.8 (36.0) hour"}, {"measurement": "AUCinf (dn)", "setting": "[5]; SAD 100 mg single dose fasted", "value": "15.8 (42) ng.hour/mL/mg"}, {"measurement": "Cmax (dn)", "setting": "[5]; SAD 100 mg single dose fasted", "value": "1.7 (55) ng/mL/mg"}, {"measurement": "AUCinf", "setting": "[5]; SAD 100 mg single dose fasted", "value": "1,582.0 (42) ng.hour/mL"}, {"measurement": "Cmax", "setting": "[5]; SAD 100 mg single dose fasted", "value": "166.8 (55) ng/mL"}, {"measurement": "Tmax", "setting": "[5]; SAD 100 mg single dose fasted", "value": "2.0 (2.0–6.0) hour"}, {"measurement": "t1/2", "setting": "[5]; SAD 400 mg single dose fasted", "value": "16.3 (9.3) hour"}, {"measurement": "AUCinf (dn)", "setting": "[5]; SAD 400 mg single dose fasted", "value": "7.6 (65) ng.hour/mL/mg"}, {"measurement": "Cmax (dn)", "setting": "[5]; SAD 400 mg single dose fasted", "value": "1.0 (62) ng/mL/mg"}, {"measurement": "AUCinf", "setting": "[5]; SAD 400 mg single dose fasted", "value": "3,056.0 (65) ng.hour/mL"}, {"measurement": "Cmax", "setting": "[5]; SAD 400 mg single dose fasted", "value": "404.8 (62) ng/mL"}, {"measurement": "Tmax", "setting": "[5]; SAD 400 mg single dose fasted", "value": "2.0 (0.5–4.0) hour"}, {"measurement": "t1/2", "setting": "[5]; [6]", "value": "22.2 (24.6) hour"}, {"measurement": "AUCinf (dn)", "setting": "[5]; [6]", "value": "7.4 (25) ng.hour/mL/mg"}, {"measurement": "Cmax (dn)", "setting": "[5]; [6]", "value": "0.8 (25) ng/mL/mg"}, {"measurement": "AUCinf", "setting": "[5]; [6]", "value": "11,790.0 (25) ng.hour/mL"}, {"measurement": "Cmax", "setting": "[5]; [6]", "value": "1,218.0 (25) ng/mL"}, {"measurement": "Tmax", "setting": "[5]; [6]", "value": "2.0 (0.5–4.0) hour"}, {"measurement": "dose proportionality of AUCinf and Cmax", "setting": "[5]; SAD doses of 3–10 mg", "value": "greater than dose‐proportional"}, {"measurement": "dose proportionality of AUCinf and Cmax", "setting": "[5]; SAD doses of 10–400 mg", "value": "less than dose‐proportional"}, {"measurement": "dose proportionality of AUCinf and Cmax", "setting": "[5]; SAD doses of 400–1,600 mg", "value": "dose‐proportional"}, {"measurement": "median Tmax", "setting": "[5]; fasted state, SAD, overall", "value": 2, "unit": "h"}, {"measurement": "AUC24 adjusted geometric mean for fed vs. fasted (90% CI)", "setting": "Impact of food on PK; 30 mg", "value": "122.0 (78.7–189.2)"}, {"measurement": "Cmax adjusted geometric mean (90% CI) for fed vs. fasted", "setting": "Impact of food on PK; 30 mg", "value": "107.2 (74.2–154.8)"}, {"measurement": "increase in AUC24 with a meal", "setting": "Impact of food on PK; 30 mg", "value": 22, "unit": "%"}, {"measurement": "increase in Cmax with a meal", "setting": "Impact of food on PK; 30 mg", "value": 7, "unit": "%"}, {"measurement": "AUC24 adjusted geometric mean for fed vs. fasted (90% CI)", "setting": "Impact of food on PK; 100 mg", "value": "155.7 (99.1–244.6)"}, {"measurement": "Cmax adjusted geometric mean (90% CI) for fed vs. fasted", "setting": "Impact of food on PK; 100 mg", "value": "160.2 (109.7–234.0)"}, {"measurement": "increase in AUC24 with a meal", "setting": "Impact of food on PK; 100 mg", "value": 56, "unit": "%"}, {"measurement": "increase in Cmax with a meal", "setting": "Impact of food on PK; 100 mg", "value": 60, "unit": "%"}, {"measurement": "AUC24 adjusted geometric mean for fed vs. fasted (90% CI)", "setting": "Impact of food on PK; 400 mg", "value": "175.6 (113.3–272.3)"}, {"measurement": "Cmax adjusted geometric mean (90% CI) for fed vs. fasted", "setting": "Impact of food on PK; 400 mg", "value": "144.8 (100.2–209.1)"}, {"measurement": "increase in AUC24 with a meal", "setting": "Impact of food on PK; 400 mg", "value": 76, "unit": "%"}, {"measurement": "increase in Cmax with a meal", "setting": "Impact of food on PK; 400 mg", "value": 45, "unit": "%"}, {"measurement": "median Tmax with food", "setting": "Impact of food on PK; fed, day 1 MAD, doses of 30–400 mg", "value": "3.0 to 4.0", "unit": "h"}]}
